Results: ChEMBL document CHEMBL1143985, “Aryl azoles with neuroprotective activity--parallel synthesis and attempts at target identification” (2008)
Activity calls are given as the source filed them. The rule behind the calls is not given here.

Tests used:
[1] = Neuroprotective effect against NMDA-induced toxicity in Sprague-Dawley rat mixed cortical neurons assessed as LDH release at 10 uM co-treated with NMDA; format: functional, Cortical neurone
In short: (§1)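 Mixed cortical cultures from E16 Sprague–Dawley rat neocortex, grown in Neurobasal with 5% FBS and used at 12 days in vitro. Compound added 20 min (co-treatment) or 24 h (pre-treatment) before NMDA (60 µM). MK-801 10 µM served as positive control. After 24 h, LDH release was read and normalized to the NMDA-released level. Technical replicates per sample were combined across independent experiments.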

[2] = Displacement of [3H]batrachotoxinin from sodium channel site 2 at 10 uM relative to veratridine
[3] = Neuroprotective effect against NMDA-induced toxicity in Sprague-Dawley rat mixed cortical neurons assessed as LDH release at 1 uM pretreated before NMDA treatment; format: functional, Cortical neurone; in short: as §1
[4] = Neuroprotective effect against NMDA-induced toxicity in Sprague-Dawley rat mixed cortical neurons assessed as LDH release at 10 uM pre-treated before NMDA treatment; format: functional, Cortical neurone; in short: as §1
[5] = Neuroprotective effect against NMDA-induced toxicity in Sprague-Dawley rat mixed cortical neurons assessed as LDH release at 1 uM co-treated with NMDA; format: functional, Cortical neurone; in short: as §1
Cortical neurone = assay: Neuroprotective effect against NMDA-induced toxicity in Sprague-Dawley rat mixed cortical neurons assessed as LDH release at 0.1 uM co-treated with NMDA; format: functional; in short: as §1
[6] = Neuroprotective effect against veratridine-induced toxicity in Sprague-Dawley rat pure cortical neurons assessed as XTT release at 1 uM co-treated with veratridine; format: functional, Cortical neurone
In short: (§2)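 E16 Sprague–Dawley rat cortical cultures, either mixed (Neurobasal with 5% FBS) or pure neuronal (Neurobasal with B27), used at 12 days in vitro. Compound at 1 or 10 µM was added 20 min before veratridine (60 µM). Viability was read 24 h later by LDH release in mixed cultures and XTT in pure cultures, normalized to veratridine. Three experiments, eight replicates each.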

[7] = Neuroprotective effect against veratridine-induced toxicity in Sprague-Dawley rat pure cortical neurons assessed as XTT release at 10 uM co-treated with veratridine; format: functional, Cortical neurone; in short: as §2
[8] = Neuroprotective effect against veratridine-induced toxicity in Sprague-Dawley rat mixed cortical neurons assessed as XTT release at 10 uM pre-treated before veratridine treatment; format: functional, Cortical neurone
[9] = Neuroprotective effect against veratridine-induced toxicity in Sprague-Dawley mixed rat cortical neurons assessed as LDH release at 1 uM co-treated with veratridine
[10] = Neuroprotective effect against veratridine-induced toxicity in Sprague-Dawley mixed rat cortical neurons assessed as LDH release at 10 uM co-treated with veratridine

Structure (SMILES)	Activity [1]	inhibition [2]	other results
CC(=O)N1N=C(c2ccc([N+](=O)[O-])cc2)CC1c1ccccc1 (stereo unspecified)	85.5%	17%	–
COc1ccc(C(=O)O[C@H]2CC[C@@]3(C)[C@@H]4CC[C@H]5[C@]6(O)C[C@H](O)[C@@]7(O)[C@@H](CN8C[C@@H](C)CC[C@H]8[C@@]7(C)O)[C@]6(O)C[C@@]53O[C@]24O)cc1OC	–	100%	–
Cn1nc(-c2ccc(Cl)cc2)cc1-c1ccccc1	87.3%	13%	–
CC(=O)N1N=C(c2ccccc2)CC1c1cccc(Cl)c1 (stereo unspecified)	86.4%	27%	–
COc1cccc(-c2cc(-c3ccccc3)nn2C)c1	78.3%	12%	–
Cn1nc(-c2ccccc2)cc1-c1ccc2[nH]ccc2c1	67.1%	41%	Activity [3]: 90.2%; Activity [4]: 86%; Activity [5]: 80.3%; Activity (Cortical neurone): inactive; Activity [6]: 82.7%; Activity [7]: 56.8%; Activity [8]: 40%; Activity [9]: 87.9%; Activity [10]: 63.2%
Cn1nc(-c2ccc(C(=O)O)cc2)cc1-c1ccc(C(C)(C)C)cc1	61.1%	–	Activity [2]: inactive
COc1cccc(-c2cc(-c3ccccc3)n[nH]2)c1	76%	27%	–
COc1ccccc1-c1cnn(-c2ccccc2)c1	80.3%	–	Activity [2]: inactive
Cn1nc(-c2ccc([N+](=O)[O-])cc2)cc1-c1ccccc1	86.3%	8%	–
Cn1nc(-c2ccccc2)cc1-c1c[nH]c2ccccc12	76.7%	14%	–
Cn1nc(-c2ccccc2)cc1-c1cccc(Cl)c1	65.6%	15%	–
COc1cccc(C2CC(c3ccccc3)=NN2C(C)=O)c1 (stereo unspecified)	81%	16%	–
O=[N+]([O-])c1cccc(-c2cc(-c3ccccc3)n[nH]2)c1	75.6%	15%	Activity [6]: 80.9%; Activity [7]: 51.2%; Activity [8]: 70%; Activity [9]: 77.6%; Activity [10]: 26.6%
COc1ccc(-c2cc(-c3ccccc3)n(C)n2)cc1	70.4%	8%	–
O=[N+]([O-])c1ccc(-c2cc(-c3ccccc3)n[nH]2)cc1	89%	14%	–
Cn1nc(-c2ccccc2)cc1-c1cccc([N+](=O)[O-])c1	85.5%	4%	–
Clc1cccc(-c2cc(-c3ccccc3)n[nH]2)c1	96.4%	21%	–
Clc1ccc(-c2cc(-c3ccccc3)n[nH]2)cc1	66.1%	16%	Activity [6]: 75%; Activity [7]: 56.5%; Activity [8]: 70%; Activity [9]: 74.1%; Activity [10]: 24.2%
COc1ccc(-c2cc(-c3ccccc3)n[nH]2)cc1	67.2%	30%	Activity [3]: 91.1%; Activity [4]: 95%; Activity [5]: 81.7%; Activity [6]: 70.4%; Activity [7]: 64.9%; Activity [8]: 50%; Activity [9]: 80.9%; Activity [10]: 49.2%
